Test results as given in paper PMC9097774 (International Journal of Oncology, 2022).

Key:
[1] = cited from earlier work
[2] = system: GLUT2 expression in HepG2 and Huh7 cells; experiment: Western blotting of GLUT2; assay type: cell-based, human; settings: Fig. S1
HepG2 cells = experiment: Glycolytic activity; assay type: cell-based, human; settings: cell culture supernatant; Fig. S1
In short: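 Glucose remaining and lactate released into the cell culture supernatant were measured with a blood gas analyser.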

[3] = system: p53 phosphorylation in HepG2 and Huh7 cells; experiment: Western blotting of p53 and phosphorylated p53; assay type: cell-based, human; settings: 24 h; BB 0.6 and 1.2 µM; Vs 4.0 µM
In short: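 HepG2 and Huh7 cells were treated 24 h in RPMI with test compound (0.6 or 1.2 µM) or reference HDAC inhibitor (4.0 µM). Whole-cell extracts were made in SDS/deoxycholate/NP-40 buffer with protease inhibitors. Samples of 30 µg protein were run on 7.5% or 12% SDS-PAGE and blotted to PVDF. Blots were milk-blocked, given primary antibody overnight at 4°C, then HRP secondary (1:10,000) for 1 h. Tubulin served as loading control.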

HDAC1 = HDAC1 (Homo sapiens, UniProt Q13547); experiment: Cell free fluorogenic HDAC assay; assay type: biochemical; settings: IC50 and two-fold IC50 concentrations; control set to 100%
Sequence of HDAC1 (Q13547 whole entry): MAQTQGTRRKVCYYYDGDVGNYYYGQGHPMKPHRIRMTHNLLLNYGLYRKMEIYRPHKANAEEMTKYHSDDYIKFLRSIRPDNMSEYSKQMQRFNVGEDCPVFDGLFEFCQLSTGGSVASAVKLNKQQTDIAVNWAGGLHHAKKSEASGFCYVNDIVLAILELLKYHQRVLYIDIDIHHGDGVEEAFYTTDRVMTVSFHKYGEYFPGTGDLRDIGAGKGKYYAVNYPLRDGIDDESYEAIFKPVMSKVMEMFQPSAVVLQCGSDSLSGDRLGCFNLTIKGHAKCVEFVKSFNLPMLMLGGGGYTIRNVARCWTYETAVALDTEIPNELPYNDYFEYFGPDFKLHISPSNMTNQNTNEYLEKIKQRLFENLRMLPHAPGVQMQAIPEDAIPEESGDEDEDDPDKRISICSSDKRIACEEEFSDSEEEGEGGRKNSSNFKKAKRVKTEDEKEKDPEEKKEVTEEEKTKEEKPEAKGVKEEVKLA

| Compound | therapeutic concentration [1] | Protein expression levels of GLUT2 [2] | glycolytic activity (glucose consumption, lactate production) (HepG2 cells) | phosphorylation of p53 [3] | effect on activity of HDAC1 (HDAC1) |
| --- | --- | --- | --- | --- | --- |
| CNC(=O)c1cc(Oc2ccc(NC(=O)Nc3ccc(Cl)c(C(F)(F)F)c3)cc2)ccn1 [sorafenib] | ~ 8 µM |  |  |  |  |
| O=C(CCCCCCC(=O)Nc1ccccc1)NO [vorinostat] |  | markedly reduced the expression of GLUT2 | no such reduction in glycolytic activity could be observed | no increase in p53 phosphorylation | potent inhibitory effects |
